Hits are enriched below; roughly 6.4% of the tested compounds scored in any of these assays.
E coli WT exp: growth inhibitors of wild-type E. coli, primary screen, strain BW25113, expanded library, OD600 | growth inhibition, % at 100 µM | AID 710, 2007 | OD600 absorbance | hit rate 0.15% among 98,000;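 active = growth inhibition above about 50% at one test dose, limit read from the data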;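 also: growth measured after 20 h incubation at 37 °C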
Lung fibro prol: antiproliferative effect on LL 47 fibroblasts – human, LL 47 cells, CellTiter-Glo luminescence, primary screen. LL 47 human lung fibroblast viability, ATP luminescence; active compounds read low. hit rate 1.1% among 85,000. viability, % at 10 µM;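 active = viability at or below 50% in the single dose screen; inactive = viability above 50%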;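 also: compound exposure lasted 72 h before the ATP readout; 100% = median luminescence of untreated cell-only wells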
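Benchmarks: Cell-only wells, no compound | Test system: LL 47 human lung fibroblasts, passage 12 or lower | Input: 1,150 cells/well | Measured by: CellTiter-Glo luminescence measuring cellular ATP | Medium: IMEM, 15% FBS supplement | Schedule: Overnight attachment after seeding, then 72 h compound exposure at 37 °C | Doses: Compound addition at 0.1% DMSO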
Ecoli tolC: growth inhibitors of E. coli tolC mutant, primary screen, strain BW25113 ΔtolC::kan, 384-well | OD615 | growth inhibition, % at 10 µM (by protocol) | hit rate 2.2% among 65,000 | AID 573, 2007;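 active = growth inhibition at or above a cutoff equal to the mean over every tested compound plus 3 SD, cut at about 60% in these data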;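 also: growth measured after 20 h incubation at 37 °C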
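Material: E. coli BW25113 ΔtolC::kan, tolC deletion mutant strain. Measure: percent growth inhibition. Schedule: 37 °C, 20 h exposure. Doses: single-point testing at 10 µM. Signal: A615 absorbance measurement. Buffer or medium: kanamycin-containing LB broth (50 µg/mL).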
HUVEC prolif 384: inhibitors of HUVEC proliferation, primary screen, cell-based, 384-well. hit rate 1.1% among 86,000. CellTiter-Glo luminescence, 72 h; active compounds read low. viability, % at 10 µM (by protocol);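 active = viability at or below 30%; inactive = viability above 30%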;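 also: 100% = median luminescence of DMSO-only cell control wells on each plate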
Jurkat tox 60K: cytotoxicity toward Jurkat T cells, primary screen, cytotoxicity control, cell-based, Jurkat E6.1, 60K MLSMR library; AID 463, 2006; inhibition, % at 4 µM; hit rate 1.2% among 56,000; Jurkat E6.1 viability, ATP luminescence, 48 h;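 active = inhibition above the mean inhibition of all tested compounds plus 3 SD, cut at about 28% in these data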
H69AR inhibit: proliferation blockers of H69AR lung cancer cells, primary screen, cell-based, human, 86K library. H69AR lung tumor viability, ATP luminescence, 72 h; active compounds read low. hit rate 6% among 85,000. viability, % at 10 µM. AID 598, 2007;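 active = viability at or below 40%; inactive = viability above 40%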;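 also: multidrug resistant small cell line overexpressing MRP-1 efflux transporter; 100% = mean luminescence of untreated control wells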
An asterisk follows results filed as active; / = no result shown.

SMILES	E coli WT exp	Lung fibro prol	Ecoli tolC	HUVEC prolif 384	Jurkat tox 60K	H69AR inhibit
O=C(Nc1ccc2nc(-c3ccco3)[nH]c2c1)c1ccco1	0.0	96.0	-1.4	91.8	/	81.1
Cc1ccnc(NC(=O)c2c(O)c3ccccc3n(C)c2=O)c1	/	76.0	-18.0	130.8	5.9	5.7*
CCCn1c(=O)[nH]c(=O)c2c1nc(-c1ccc(OC(F)F)cc1)n2CCN1CCOCC1	5.0	/	/	/	/	/
N#Cc1c(-c2ccccc2)cc(-c2ccccc2)nc1SCc1nnc(-c2ccccc2)o1	-13.0	/	/	/	/	/
N#Cc1cc(-c2ccccc2)nn1-c1ccccc1	-4.0	101.2	2.6	96.1	0.3	75.4
CCOc1cc(N2CCOCC2)c(OCC)cc1NC(=O)Cc1cccc2ccccc12	-12.0	/	/	/	/	/
c1cncc(-c2nn3c(-c4ccncc4)nnc3s2)c1	/	101.0	-16.1	102.6	-2.2	92.0
COc1cc(C2c3c(oc4ccccc4c3=O)C(=O)N2Cc2ccco2)ccc1O (centres undefined)	3.0	95.1	/	86.0	/	85.2
COc1cc2c3nnc(-c4ccc(F)cc4)c-3cn(Cc3ccccc3)c2cc1OC	1.0	2.7*	/	1.8*	/	1.5*
COc1ccc(-n2c(SCc3nnc(-c4ccccc4)o3)nnc2-c2ccccc2)cc1	-9.0	82.4	2.0	66.5	-2.2	84.5
CCOC(=O)C1=C(O)/C(=C\c2cccc(OC)c2)N=C1C	2.0	/	/	/	/	/
N#Cc1c(N)c(C#N)c(-c2ccc(O)cc2)c2c1CCCC2	10.0	98.3	25.8	77.9	10.9	78.1
Cc1cc2oc3c(c(=O)c2cc1C)C(c1cccc(Br)c1)N(Cc1ccco1)C3=O (centres undefined)	-9.0	54.2	21.4	39.8	6.0	4.5*
O=C(CCSc1ccc(Cl)cc1)N1CCN(c2ncccn2)CC1	-2.0	44.8*	16.2	100.4	3.3	101.5
CC(C)COn1c(=S)[nH]c2ccccc2c1=O	-3.0	93.8	/	102.6	/	88.0
CCN(CC)c1ccc(C(=O)OCc2cc(=O)oc3cc(O)ccc23)cc1	-16.0	/	/	/	/	/
CCC1(C)Cc2c(sc3c2c(=O)n(C)c2nnc(SCC(=O)c4ccccc4)n32)CO1 (centres undefined)	/	35.2*	-11.9	83.0	0.3	4.2*
Cc1cc(C)c(C(=O)COc2cccnc2[N+](=O)[O-])cc1C	8.0	78.6	/	84.7	/	1.1*
Cn1c(Cn2c(=O)sc3ccccc32)nnc1SCc1ccccn1	2.0	97.0	-7.5	101.5	-3.1	107.2
Cc1ccc(-c2nnc3ccc(SCC(=O)N4CCCCC4)nn23)cc1	/	91.2	6.6	79.4	2.5	62.7
CC(=O)Nc1ccc(-n2c(C)c(C(C)=O)c(C(C)=O)c2C)cc1	-6.0	97.5	-17.4	93.1	-3.3	96.5
Cc1ccc(SC(CC(=O)c2ccc(C)cc2)C(=O)O)cc1 (centres undefined)	-6.0	/	/	/	/	/
O=C(Nc1ccc2nc(-c3cccnc3)[nH]c2c1)c1ccco1	14.0	98.2	0.6	113.8	-7.6	72.9
Cc1nc2ccccc2n1CCc1nc2c3ccccc3nc(SCC(=O)NCc3ccco3)n2n1	-14.0	10.3*	10.2	79.4	1.1	20.7*
CCOC(=O)c1c(NC(=O)CN2CCCCC2)sc2c1CCCC2O (centres undefined)	9.0	91.7	21.7	72.8	10.9	20.2*
SMILES	E coli WT exp	Lung fibro prol	Ecoli tolC	HUVEC prolif 384	Jurkat tox 60K	H69AR inhibit
CCOC(=O)c1sc(NC(=O)CSc2nnnn2-c2ccc(C)c(C)c2)nc1C	-14.0	96.6	-4.1	18.4*	-1.6	81.5
Cn1c(=O)c2c(-c3ccccc3)n(Cc3ccccn3)cc2n(C)c1=O	3.0	98.6	-7.2	104.9	-0.3	99.1
Cc1occc1-c1nnc2sc(-c3ccc(-c4ccc(Cl)cc4)o3)nn12	/	/	-7.7	/	0.6	/
O=C(Oc1nsnc1N1CCOCC1)N(c1ccccc1)c1ccccc1	-24.0	/	28.7	93.3	-3.2	83.8
COCCCNC(=O)Cn1nnc(-c2ccccc2NC(=O)c2ccc(F)cc2)n1	-2.0	94.5	0.0	86.6	/	72.5
O=C(CCNC(=O)Cn1cnc2ccccc2c1=O)NCCC1=CCCCC1	-3.0	98.1	-1.1	94.0	-1.3	94.1
CCOC(=O)c1cnc(-n2cc(C)cn2)nc1Nc1ccccc1OCC	3.0	81.8	67.8*	62.9	5.6	50.2
COCCNC(=O)C(c1ccc(F)cc1)N(CCOC)C(=O)CCC(=O)Nc1nccs1 (centres undefined)	-3.0	98.1	-7.9	111.5	2.9	95.1
CCOC(=O)C1=C(CSc2nc(CC)c(C)cc2C#N)OC(N)=C(C#N)C1c1ccccc1 (centres undefined)	0.0	78.4	/	78.4	/	28.2*
CCOC(=O)c1c(C(C)(C)C)oc2ccc(O)cc12	12.0	93.8	/	46.5	/	29.9*
CCOC(=O)c1sc(NC(=O)CSc2nnnn2-c2ccc(C)cc2C)nc1C	-1.0	99.6	-20.7	25.1*	3.8	83.9
CCCCN(CC)S(=O)(=O)c1ccc(C(=O)Nc2nnc(-c3cccs3)o2)cc1	-1.0	62.1	99.1*	5.0*	100.8*	34.7*
O=C(Nc1ccccc1-c1nc2ccccc2s1)c1ccc(Br)o1	-2.0	96.2	/	47.4	/	14.9*
Cc1ccc2nc(NC(=O)CN(C)S(=O)(=O)c3ccc(Br)s3)sc2c1	-10.0	96.7	80.6*	57.2	/	21.2*
O=C(Nc1ccccc1)c1cccc(-c2nnc(-c3ccccc3)o2)c1	-30.0	93.6	-6.8	18.7*	1.3	25.9*
Cc1ccc(OCCN2CCN(C(=O)CCC(=O)Nc3nnc(C(C)C)s3)CC2)cc1	6.0	94.6	13.0	93.7	55.2*	91.5
O=C(NC1CC1)c1cc2c(s1)-c1ccccc1OC2	4.0	96.1	5.2	80.1	37.6*	90.1
COc1ccc(Cc2nc(C(=O)Nc3ccc(Cl)cc3)cs2)cc1	-13.0	111.5	/	21.4*	/	100.1
O=C1c2ccccc2C(=O)N1SC1CCCCC1	4.0	62.5	9.2	76.2	-3.5	0.6*
COc1ccc(-c2nc(-c3ccccc3)nc(Cl)c2C#N)cc1	-18.0	/	/	/	/	/
Nc1nc(CN2CCN(c3ccccc3)CC2)nc(N2CCCc3ccccc32)n1	6.0	98.6	17.0	79.8	2.7	/
Clc1ccc2nc(C3CCN(Cc4nnnn4C4CCCCC4)CC3)[nH]c2c1	/	64.1	/	67.8	/	14.8*
Nc1ccc2nc(-c3ccc(Cl)cc3)[nH]c2c1	16.0	87.6	-5.9	94.7	31.1	17.2*
Cc1cc(C(=O)CSc2nc3ccccc3n2CCC#N)c(C)n1Cc1cccs1	-10.0	79.7	5.1	71.0	/	16.5*
O=C(/C(=C/c1ccc(Cl)cc1)c1nc2ccccc2[nH]1)c1ccccc1	2.0	/	/	/	/	/
CCn1c(SCC(=O)N2CCN(c3ccc(Cl)cc3)CC2)nc2ccccc2c1=O	-6.0	102.4	-13.3	104.8	-4.0	92.1
